Active and inactive are the calls of the source. No cut-off for these calls is given here.
What was measured:
[1] = biological target: T1, Oxysterols receptor LXR-beta (Homo sapiens) (UniProt P55055); assay: Agonist activity at GAL-linked human LXRbeta expressed in THP1 cells assessed as stimulation of co-activator recruitment by FRET assay relative to GW-3965; type: functional
T1 sequence (whole entry): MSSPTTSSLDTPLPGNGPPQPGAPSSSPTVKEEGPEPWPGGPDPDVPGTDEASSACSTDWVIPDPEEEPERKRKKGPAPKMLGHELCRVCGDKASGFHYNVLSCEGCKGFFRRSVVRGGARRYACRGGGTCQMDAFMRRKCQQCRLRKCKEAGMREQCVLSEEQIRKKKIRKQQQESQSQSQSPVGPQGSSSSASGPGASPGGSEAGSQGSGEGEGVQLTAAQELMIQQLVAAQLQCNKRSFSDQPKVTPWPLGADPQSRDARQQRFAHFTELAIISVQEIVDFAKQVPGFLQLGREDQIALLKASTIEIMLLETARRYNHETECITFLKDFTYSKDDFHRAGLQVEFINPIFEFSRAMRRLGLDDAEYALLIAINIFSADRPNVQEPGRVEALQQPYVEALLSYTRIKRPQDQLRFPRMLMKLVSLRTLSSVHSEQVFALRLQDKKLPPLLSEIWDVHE
How it was run: (§1)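 Cell-free TR-FRET coactivator recruitment: 20 nM His-tagged hLXRα or hLXRβ, 300 nM biotinylated SRC-1 peptide, Eu-anti-His antibody, APC-streptavidin. 12-point curves from 20 µM; 1 h at 37 °C. Duplicate. %E = maximal coactivator recruitment relative to reference dual agonist in same experiment.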

THP-1 [2] = assay: Increase in ABCA1 gene expression in THP1 cells at 1 uM relative to GW-3965; type: functional, Homo sapiens
How it was run: (§2)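 THP-1 cells differentiated with 40 ng/mL PMA for 1 day, then switched to RPMI with 2% lipoprotein-deficient FBS. Compound added 6 h later at 1 or 10 µM in DMSO, incubated 24 h. ABCA1 mRNA by one-step TaqMan qRT-PCR, triplicate, multiplexed with 36B4; fold induction vs DMSO, expressed relative to reference dual agonist.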

[3] = Cmax in C57BL/6 mouse at 20 mg/kg, po; type: ADME, organism-based; parameters: dose 20 mg/kg, route oral; conditions: in vivo
How it was run: (§3)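 Mouse PK study, IV and PO; compound formulated at 2.5 mg/mL in PEG300/Tween 80 (4:1). IV dose 5 mpk (AUC, Cmax, clearance, Vss); oral dose 20 mpk (AUC, Cmax, bioavailability, t1/2).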

THP-1 [4] = assay: Increase in ABCA1 gene expression in THP1 cells at 10 uM relative to GW-3965; type: functional, Homo sapiens; how it was run: as §2
[5] = biological target: T2, Oxysterols receptor LXR-beta (Homo sapiens, UniProt P55055); assay: Agonist activity at GAL-linked human LXRbeta expressed in THP1 cells assessed as stimulation of co-activator recruitment by FRET assay; type: functional; how it was run: as §1
T2 sequence (P55055 whole entry): T1 sequence (whole entry)

[6] = AUC in C57BL/6 mouse at 20 mg/kg, po; type: ADME, organism-based; parameters: dose 20 mg/kg, route oral; conditions: plasma; how it was run: as §3
[7] = biological target: T3, Oxysterols receptor LXR-alpha (Homo sapiens, UniProt Q13133); assay: Agonist activity at GAL-linked human LXRalpha expressed in THP1 cells assessed as stimulation of coactivator recruitment by FRET assay; type: functional; how it was run: as §1
T3 sequence (Q13133 whole entry): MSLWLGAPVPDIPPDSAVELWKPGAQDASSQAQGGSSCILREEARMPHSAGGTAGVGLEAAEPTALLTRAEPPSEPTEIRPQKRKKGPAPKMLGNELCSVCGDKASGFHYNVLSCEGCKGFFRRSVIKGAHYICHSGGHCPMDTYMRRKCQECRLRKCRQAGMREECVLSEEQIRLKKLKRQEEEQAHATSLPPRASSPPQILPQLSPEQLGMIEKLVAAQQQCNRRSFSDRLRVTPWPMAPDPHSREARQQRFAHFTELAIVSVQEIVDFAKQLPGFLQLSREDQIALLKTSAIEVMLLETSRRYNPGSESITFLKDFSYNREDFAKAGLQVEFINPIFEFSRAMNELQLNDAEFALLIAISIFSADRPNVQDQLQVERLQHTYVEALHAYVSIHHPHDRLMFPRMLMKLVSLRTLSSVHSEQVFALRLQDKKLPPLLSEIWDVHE

Liver [8] = assay: Effect on ABCA1 gene expression in C57BL/6 mouse liver; type: functional, tissue-based
How it was run: (§4)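 Male C57BL/6 mice, 10 weeks old, chow-fed, gavaged daily with vehicle or compound (20–200 mpk) for 3 days. Fasted overnight before the last dose; killed 3 h later. Tissue RNA analysed by TaqMan qRT-PCR.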

Liver [9] = assay: Effect on SREBP1c gene expression in C57BL/6 mouse liver; type: functional, tissue-based; how it was run: as §4
[10] = Bioavailability in C57BL/6 mouse at 20 mg/kg, po; type: ADME, organism-based; conditions: in vivo; how it was run: as §3
[11] = AUC in C57BL/6 mouse at 5 mg/kg, iv; type: ADME, organism-based; parameters: dose 5 mg/kg, route intravenous; conditions: plasma; how it was run: as §3
[12] = Cmax in C57BL/6 mouse at 5 mg/kg, iv; type: ADME, organism-based; parameters: dose 5 mg/kg, route intravenous; conditions: in vivo; how it was run: as §3
[13] = Clearance in C57BL/6 mouse at 5 mg/kg, iv; type: ADME, organism-based; parameters: dose 5 mg/kg, route intravenous; conditions: in vivo; how it was run: as §3
[14] = biological target: T4, Oxysterols receptor LXR-alpha (Homo sapiens) (UniProt Q13133); assay: Agonist activity at GAL-linked human LXRalpha expressed in THP1 cells assessed as stimulation of co-activator recruitment by FRET assay relative to GW-3965; type: functional; how it was run: as §1
T4 sequence (whole entry): T3 sequence (Q13133 whole entry)

[15] = Half life in C57BL/6 mouse at 20 mg/kg, po; type: ADME, organism-based; parameters: dose 20 mg/kg, route oral; conditions: in vivo; how it was run: as §3
[16] = Volume of distribution at steady state in C57BL/6 mouse at 5 mg/kg, iv; type: ADME, organism-based; parameters: dose 5 mg/kg, route intravenous; conditions: in vivo, read-out: Vss; how it was run: as §3

Efficacy [1]: 98% | Cmax [3]: 6.9 µM | EC50 [5]: 0.076 µM | AUC [6]: 16800 ng·h/mL | EC50 [7]: 1.4 µM | bioavailability [10]: 11% | AUC [11]: 35700 ng·h/mL | Cmax [12]: 70.9 µM | clearance [13]: 2.26 mL/min/kg | Efficacy [14]: 62% | half-life [15]: 4.5 h | Vd [16]: 0.44 L/kg
Structure (SMILES): COc1cccc(C2SC(c3ccc(F)cc3)=NN2C(=O)c2c(F)cc(F)cc2F)c1OC (stereo unspecified)
Activity (THP-1 [2]): 42% | Activity (THP-1 [4]): 53% | Activity (Liver [8]): inactive | Activity (Liver [9]): inactive

Source: ChEMBL document CHEMBL1148736, “N-Acylthiadiazolines, a new class of liver X receptor agonists with selectivity for LXRbeta” (J Med Chem, 2007)
